Laboratory results as given in ChEMBL document CHEMBL4130535, “Aquilanols A and B, Macrocyclic Humulene-Type Sesquiterpenoids from the Agarwood of Aquilaria malaccensis” (2017).

Legend:
Aspergillus fumigatus = assay: Antifungal activity against Aspergillus fumigatus HIC 6094 after 48 to 72 hrs; format: functional
Summary of the method: (§1)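 MIC determination, following a previously reported method, against the listed fungal strains, with amphotericin B as the positive control.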

Staphylococcus aureus = assay: Antibacterial activity against Staphylococcus aureus ATCC 25923 after 24 hrs; format: functional; conditions: ATCC 25923, 24 h
Summary of the method: (§2)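 MIC determination, following a previously reported method, against the listed Gram-positive and Gram-negative ATCC strains.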

Enterococcus faecium = assay: Antibacterial activity against Enterococcus faecium ATCC 19434 after 24 hrs; format: functional; conditions: ATCC 19434, 24 h; summary of the method: as §2
Salmonella typhimurium = assay: Antibacterial activity against Salmonella enterica ATCC 14028 after 24 hrs; format: functional, Salmonella enterica subsp. enterica serovar Typhimurium; conditions: ATCC 14028, 24 h; summary of the method: as §2
Klebsiella pneumoniae = assay: Antibacterial activity against Klebsiella pneumoniae ATCC 10031 after 24 hrs; format: functional; conditions: ATCC 10031, 24 h; summary of the method: as §2
Trichophyton rubrum = assay: Antifungal activity against Trichophyton rubrum NBRC 9185 after 48 to 72 hrs; format: functional; summary of the method: as §1
Candida albicans = assay: Antifungal activity against Candida albicans ATCC 10231 after 48 to 72 hrs; format: functional; summary of the method: as §1
Enterococcus faecalis = assay: Antibacterial activity against Enterococcus faecalis ATCC 19433 after 24 hrs; format: functional; conditions: ATCC 19433, 24 h; summary of the method: as §2
[1] = test system: Trichophyton mentagrophytes; assay: Antifungal activity against Trichophyton mentagrophytes IFM 40996 after 48 to 72 hrs; format: functional; summary of the method: as §1
Escherichia coli = assay: Antibacterial activity against Escherichia coli ATCC 25922 after 24 hrs; format: functional; conditions: ATCC 25922, 24 h; summary of the method: as §2

Measured: MIC

C/C1=C/CC/C(CO)=C/CC(C)(C)/C=C/C1
430 to 580 µM: all assays above

COC(=O)[C@@]1(C)[C@]2(C)CC(=O)[C@@]1(O)CC1=C2C(=O)C[C@@H]1C
430 to 580 µM: all assays above

C[C@H]1CC=C2[C@H]1C[C@]1(O)C(=O)C[C@@]2(C)[C@]1(C)C=O
430 to 580 µM: all assays above

C=C1[C@@H](O)[C@]23CC[C@H](C)[C@@H]2C[C@@]1(O)C(=O)C=C3C
430 to 580 µM: all assays above

C=C1C2C[C@H]3[C@@H](C)CC[C@@]3(C(C)=CC2=O)[C@@H]1O
430 to 580 µM: all assays above

CC1(C)/C=C/C[C@@]2(C)OC/C(=C\C1)CC[C@@H]2O
430 to 580 µM: all assays above

COC(=O)[C@H]1C[C@]23CC[C@H](C)[C@@H]2C[C@@]1(O)C(=O)C=C3C
430 to 580 µM: all assays above

CC1(C)C/C=C2/CCC(O)C(C)(CC3OC31)OC2 (racemic)
430 to 580 µM: all assays above

C[C@H]1CC=C2[C@H]1C[C@]1(O)C(=O)C[C@@]2(C)[C@]1(C)CO
430 to 580 µM: all assays above
